Source: ChEMBL document CHEMBL2021841, “The design and synthesis of potent, selective benzodiazepine sulfonamide bombesin receptor subtype 3 (BRS-3) agonists with an increased barrier of atropisomerization” (Bioorg Med Chem, 2012)

Legend:
[1] = target: T1, Bombesin receptor subtype-3 (Homo sapiens) (UniProt P32247); experiment: Agonist activity at human BRS3 expressed in human HEK293AEQ cells measured for 10 mins by aequorin bioluminescence assay relative to dY-peptide; format: functional, cell-based
T1 sequence (whole entry): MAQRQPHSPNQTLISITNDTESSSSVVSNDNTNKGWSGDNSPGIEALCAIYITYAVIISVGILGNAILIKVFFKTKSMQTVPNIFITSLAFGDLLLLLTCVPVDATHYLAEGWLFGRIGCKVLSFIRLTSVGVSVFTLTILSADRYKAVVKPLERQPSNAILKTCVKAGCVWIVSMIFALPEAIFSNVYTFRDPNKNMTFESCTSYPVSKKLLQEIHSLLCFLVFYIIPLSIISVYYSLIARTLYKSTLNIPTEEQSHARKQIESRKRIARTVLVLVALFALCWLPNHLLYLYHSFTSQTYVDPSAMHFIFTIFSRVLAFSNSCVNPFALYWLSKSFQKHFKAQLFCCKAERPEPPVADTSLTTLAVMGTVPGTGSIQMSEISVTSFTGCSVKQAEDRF
Outline: (§1)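 Same aequorin read-out in HEK293AEQ cells expressing human or mouse BRS3. Compounds were titrated in ECB buffer with 0.5% DMSO final, and coelenterazine-loaded cells were injected. Luminescence was integrated over 10 min. The value is maximal activation expressed as a percentage of the maximal response to dY-peptide.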

[2] = Half life in Sprague-Dawley rat at 0.5 mg/kg, iv; format: ADME, organism-based; design: dose 0.5 mg/kg, route intravenous; conditions: in vivo
Outline: (§2)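 Sprague Dawley rats received 0.5 mg/kg iv. Plasma clearance and half-life were calculated from the plasma profile.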

[3] = target: T2, Bombesin receptor subtype-3 (Homo sapiens, UniProt P32247); experiment: Displacement of 125I-dY-peptide from human BRS3 expressed in NFAT-CHO cells after 2 hrs by liquid scintillation counting; format: cell-based
T2 sequence (P32247 whole entry): T1 sequence (whole entry)

[4] = target: T3, Bombesin receptor subtype-3 (Mus musculus, UniProt O54798); experiment: Agonist activity at mouse BRS3 expressed in human HEK293AEQ cells measured for 10 mins by aequorin bioluminescence assay; format: functional, cell-based
T3 sequence (O54798 whole entry): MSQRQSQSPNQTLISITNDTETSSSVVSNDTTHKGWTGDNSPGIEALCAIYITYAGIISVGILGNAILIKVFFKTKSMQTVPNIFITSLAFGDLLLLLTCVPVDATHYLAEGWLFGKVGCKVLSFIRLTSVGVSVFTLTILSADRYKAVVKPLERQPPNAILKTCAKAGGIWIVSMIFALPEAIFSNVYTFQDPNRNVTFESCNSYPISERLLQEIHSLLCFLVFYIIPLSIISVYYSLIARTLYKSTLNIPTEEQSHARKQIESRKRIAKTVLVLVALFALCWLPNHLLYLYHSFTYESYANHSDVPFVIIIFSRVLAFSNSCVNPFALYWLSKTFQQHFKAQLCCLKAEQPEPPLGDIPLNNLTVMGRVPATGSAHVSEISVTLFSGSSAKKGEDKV

[5] = Plasma clearance in Sprague-Dawley rat at 0.5 mg/kg, iv; format: ADME, organism-based; design: dose 0.5 mg/kg, route intravenous; outline: as §2
[6] = tested on: Rattus norvegicus; experiment: Dose normalized AUC in Sprague-Dawley rat at 1 mg/kg, po; format: ADME, organism-based; design: dose 1 mg/kg, route oral; conditions: in vivo
Outline: (§3)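 Sprague Dawley rats were dosed 1 mg/kg po. Dose-normalized oral AUC and oral bioavailability were calculated.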

[7] = target: T4, Bombesin receptor subtype-3 (Mus musculus) (UniProt O54798); experiment: Agonist activity at mouse BRS3 expressed in human HEK293AEQ cells measured for 10 mins by aequorin bioluminescence assay relative to dY-peptide; format: functional, cell-based; outline: as §1
T4 sequence (whole entry): T3 sequence (O54798 whole entry)

[8] = Oral bioavailability in Sprague-Dawley rat at 1 mg/kg; format: ADME, organism-based; conditions: in vivo; outline: as §3
[9] = target: T2, Bombesin receptor subtype-3; experiment: Agonist activity at human BRS3 expressed in human HEK293AEQ cells measured for 10 mins by aequorin bioluminescence assay; format: functional, cell-based
[10] = Half life of the compound in ethanol at 60 degC by CD spectroscopy; format: physicochemical

CC(C)(C(N)=O)c1cccc2c1N(S(=O)(=O)c1ccc(OC(F)(F)F)cc1)Cc1ccc(C(F)(F)F)nc1N2 gave an Activity [1] of 90%, a half-life [2] of 1.6 h and an IC50 [3] of 0.5 nM. For the same compound, the EC50 [4] was 27 nM, the clearance [5] was 33 mL/min/kg and the AUC/dose [6] was 0.3 µM·kg·h/mg. For the same compound, the Activity [7] was 98%, the bioavailability [8] was 31% and the EC50 [9] was 26 nM.
In the case of CC(C)(O)c1nc(C2(c3cccc4c3N(S(=O)(=O)c3ccc(OC(F)(F)F)cc3)Cc3ccc(C(F)(F)F)nc3N4)CCC2)no1, the Activity [1] is reported as 97%, the half-life [2] is reported as 2.9 h and the IC50 [3] is reported as 0.6 nM. For the same compound, the half-life [10] was over 250 h, the EC50 [4] was 76 nM and the clearance [5] was 21 mL/min/kg. It also gave an AUC/dose [6] of 0.6 µM·kg·h/mg, an Activity [7] of 99% and a bioavailability [8] of 49%. The EC50 [9] was 82 nM.
For CC(C)(O)c1nc(-c2cccc3c2N(S(=O)(=O)c2ccc(OC(F)(F)F)cc2)Cc2ccc(C(F)(F)F)nc2N3)no1, the Activity [1] was 106%, the half-life [2] was 11 h and the IC50 [3] was 3.6 nM. For the same compound, the half-life [10] was 2.2 h, the EC50 [4] was 130 nM and the clearance [5] was 16 mL/min/kg. The AUC/dose [6] was 1.6 µM·kg·h/mg, the bioavailability [8] was 93% and the EC50 [9] was 73 nM.
CNC(=O)C1(c2cccc3c2N(S(=O)(=O)c2ccc(OC(F)(F)F)cc2)Cc2ccc(C(F)(F)F)nc2N3)CCC1 gave an Activity [1] of 106%, a half-life [2] of 1.7 h and an IC50 [3] of 2.1 nM. The EC50 [4] was 22 nM, the clearance [5] was 25 mL/min/kg and the AUC/dose [6] was 0.69 µM·kg·h/mg. It also gave an Activity [7] of 112%, a bioavailability [8] of 60% and an EC50 [9] of 15 nM.
Compound NC(=O)C1(c2cccc3c2N(S(=O)(=O)c2ccc(OC(F)(F)F)cc2)Cc2ccc(C(F)(F)F)nc2N3)CCC1 has an Activity [1] of 95%, a half-life [2] of 0.8 h and an IC50 [3] of 0.5 nM. For the same compound, the half-life [10] was over 250 h, the EC50 [4] was 22 nM and the clearance [5] was 31 mL/min/kg. For the same compound, the AUC/dose [6] was 0.3 µM·kg·h/mg, the Activity [7] was 100% and the bioavailability [8] was 32%. The EC50 [9] was 21 nM.
CC(C)(O)c1nc(C(C)(C)c2cccc3c2N(S(=O)(=O)c2ccc(OC(F)(F)F)cc2)Cc2ccc(C(F)(F)F)nc2N3)no1 gave an Activity [1] of 97%, a half-life [2] of 3.1 h and an IC50 [3] of 1.4 nM. The half-life [10] was over 250 h, the EC50 [4] was 67 nM and the clearance [5] was 12 mL/min/kg. It also gave an AUC/dose [6] of 2.6 µM·kg·h/mg, an Activity [7] of 105% and a bioavailability [8] of 100%. The EC50 [9] was 64 nM.
